Assay results: ChEMBL document CHEMBL1157591, “Selective benzimidazole inhibitors of the antigen receptor-mediated NF-kappaB activation pathway” (Bioorg Med Chem, 2010)

Assays:
[1] = Inhibition of antigen receptor-mediated NF-kappaB activity in HEK293 cells after 16 hrs by luciferase reporter gene assay; conditions: Homo sapiens, HEK293, 16 h
[2] = Metabolic stability in human liver microsomes assessed as half life in NADPH co-factor system by RP-HPLC; format: ADME, Microsome
Method in brief: (§1)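 Substrate at 100 µM with human liver microsomes or S9 at 1.6 mg/mL, NADPH-generating system (NADP+, 400 µM glucose-6-phosphate, DETAPAC, 4 IU/mL G6P dehydrogenase), 50 mM potassium phosphate pH 7.4, 37 °C with shaking. Started by adding HLM/S9. Aliquots at 0–60 min stopped in cold acetonitrile and run in duplicate. Parent loss measured by RP-HPLC.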

Cytochrome P450 3A4 = Cytochrome P450 3A4 (Homo sapiens, UniProt P08684); assay: Inhibition of CYP3A4-mediated hydroxylation of testosterone in human liver microsomes in NADPH co-factor system by RP-HPLC; format: ADME, Microsome
Chain of Cytochrome P450 3A4 (P08684 whole entry): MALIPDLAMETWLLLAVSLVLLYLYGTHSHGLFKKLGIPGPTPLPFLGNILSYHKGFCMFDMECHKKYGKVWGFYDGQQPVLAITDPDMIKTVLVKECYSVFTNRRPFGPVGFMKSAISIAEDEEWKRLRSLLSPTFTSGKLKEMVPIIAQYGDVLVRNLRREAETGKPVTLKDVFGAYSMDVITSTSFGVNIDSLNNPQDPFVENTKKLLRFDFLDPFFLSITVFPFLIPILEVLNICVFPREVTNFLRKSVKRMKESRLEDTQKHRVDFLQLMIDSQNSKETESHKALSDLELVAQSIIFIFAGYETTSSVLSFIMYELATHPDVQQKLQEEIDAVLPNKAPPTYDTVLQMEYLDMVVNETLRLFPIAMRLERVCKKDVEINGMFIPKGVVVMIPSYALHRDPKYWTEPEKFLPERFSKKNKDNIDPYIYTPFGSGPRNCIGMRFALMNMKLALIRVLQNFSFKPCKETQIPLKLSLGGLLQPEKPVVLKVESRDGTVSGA

[3] = Metabolic stability in human liver S9 fraction in PAPS co-factor system by RP-HPLC; format: ADME, subcellular
Method in brief: (§2)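 Substrate at 100 µM with HLM or S9 at 1.6 mg/mL and 100 µM PAPS in 50 mM Tris–HCl pH 7.4, 37 °C. Started by adding HLM/S9. Aliquots at 0, 5, 15, 30, 45 and 60 min stopped in cold acetonitrile and run in duplicate. Sulfation taken from parent disappearance by RP-HPLC.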

[4] = Metabolic stability in human liver S9 fraction in UDPG co-factor system by RP-HPLC; format: ADME, subcellular
Method in brief: (§3)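 Glucuronidation with UDPG cofactor plus lecithin, using HLM or S9 in 50 mM potassium phosphate pH 7.4 at 37 °C with shaking. Started by adding HLM/S9. Aliquots at 0–60 min stopped in cold acetonitrile and run in duplicate. Parent disappearance followed by RP-HPLC.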

[5] = Metabolic stability in human liver S9 fraction assessed as half life in NADPH co-factor system by RP-HPLC; format: ADME, subcellular
Method in brief: as §1

Liver microsomes [6] = assay: Metabolic stability in human liver microsomes in PAPS co-factor system by RP-HPLC; format: ADME, Microsome
Method in brief: as §2

Liver microsomes [7] = assay: Metabolic stability in human liver microsomes in UDPG co-factor system by RP-HPLC; format: ADME, Microsome
Method in brief: as §3

Row | SMILES | IC50 [1] | also measured
1 | Cc1cc2nc(N3CCCCC3CO)n(CC(=O)c3cc(C(C)(C)C)c(O)c(C(C)(C)C)c3)c2cc1C (centres undefined) | > 5 µM | –
2 | CCN1CCN(c2nc3cc(C)c(C)cc3n2CC(=O)c2cc(C(C)(C)C)c(O)c(C(C)(C)C)c2)CC1 | > 5 µM | –
3 | C[C@]12CC[C@H]3[C@@H](CCC4=CC(=O)CC[C@@]43C)[C@@H]1CC[C@@H]2O [TESTOSTERONE] | – | half-life [2]: 0.8 h
4 | COCCCNc1nc2cc(C)c(C)cc2n1CC(=O)c1cc(C(C)(C)C)c(O)c(C(C)(C)C)c1 | 0.25 µM | IC50 (Cytochrome P450 3A4): 97 µM
5 | Cc1cc2nc(N3CCOCC3)n(CC(=O)c3cc(C(C)(C)C)c(O)c(C(C)(C)C)c3)c2cc1C | > 5 µM | –
6 | Cc1cc2nc(NCCCO)n(CC(=O)c3ccc(O)cc3)c2cc1C | > 5 µM | –
7 | Cc1cc2nc(N3CCC(Cc4ccccc4)CC3)n(CC(=O)c3cc(C(C)(C)C)c(O)c(C(C)(C)C)c3)c2cc1C | > 5 µM | –
8 | Cc1cc2nc(N3CCCC3)n(CC(=O)c3cc(C(C)(C)C)c(O)c(C(C)(C)C)c3)c2cc1C | > 5 µM | –
9 | Cc1cc2nc(N3CCCCC3CN(C)C)n(CC(=O)c3cc(C(C)(C)C)c(O)c(C(C)(C)C)c3)c2cc1C (centres undefined) | > 5 µM | –
10 | Cc1cc2nc(N3CCN(C)CC3)n(CC(=O)c3cc(C(C)(C)C)c(O)c(C(C)(C)C)c3)c2cc1C | > 5 µM | –
11 | Cc1cc2nc(N3CCCCC3)n(CC(=O)c3cc(C(C)(C)C)c(O)c(C(C)(C)C)c3)c2cc1C | > 5 µM | –
12 | Cc1cc2nc(N3CCN(CCO)CC3)n(CC(=O)c3cc(C(C)(C)C)c(O)c(C(C)(C)C)c3)c2cc1C | > 5 µM | Stability [3]: Stable; Stability [4]: Stable; half-life [5]: 4.6 h; Stability (Liver microsomes [6]): Stable; Stability (Liver microsomes [7]): Stable
13 | CCC1C(C)CN(c2nc3cc(C)c(C)cc3n2CC(=O)c2cc(C(C)(C)C)c(O)c(C(C)(C)C)c2)C1C (centres undefined) | > 5 µM | –
14 | Cc1cc2nc(N3CCCCC3C)n(CC(=O)c3cc(C(C)(C)C)c(O)c(C(C)(C)C)c3)c2cc1C (centres undefined) | > 5 µM | –
15 | C#CCNc1nc2cc(C)c(C)cc2n1CC(=O)c1cc(C(C)(C)C)c(O)c(C(C)(C)C)c1 | > 8 µM | –
16 | Cc1cc2nc(N3CCN(Cc4ccccc4)CC3)n(CC(=O)c3cc(C(C)(C)C)c(O)c(C(C)(C)C)c3)c2cc1C | > 5 µM | Stability [3]: Stable; Stability [4]: Stable; half-life [5]: 4.4 h; Stability (Liver microsomes [6]): Stable; Stability (Liver microsomes [7]): Stable

Row | SMILES | IC50 [1] | also measured
17 | Cc1cc2nc(N3CCC(C)CC3)n(CC(=O)c3cc(C(C)(C)C)c(O)c(C(C)(C)C)c3)c2cc1C | > 5 µM | –
18 | COCCCNc1nc2cc(C)c(C)cc2n1CC(=O)c1cc(C(C)(C)C)c(OC)c(C(C)(C)C)c1 | 0.25 µM | –
19 | Cc1cc2nc(N3CC(C)CC(C)C3)n(CC(=O)c3cc(C(C)(C)C)c(O)c(C(C)(C)C)c3)c2cc1C (centres undefined) | > 5 µM | –
20 | Cc1cc2nc(N3CCC(O)CC3)n(CC(=O)c3cc(C(C)(C)C)c(O)c(C(C)(C)C)c3)c2cc1C | > 5 µM | –
21 | Cc1cc2nc(NCCCO)n(CC(=O)c3cc(C)c(O)c(C)c3)c2cc1C | > 5 µM | –
22 | COc1ccccc1N1CCN(c2nc3cc(C)c(C)cc3n2CC(=O)c2cc(C(C)(C)C)c(O)c(C(C)(C)C)c2)CC1 | > 5 µM | –
23 | COCCCNc1nc2cc(C)c(C)cc2n1CC(=O)c1cc(C)c(O)c(C)c1 | > 5 µM | –
24 | Cc1cc2nc(NCCCO)n(CC(=O)c3cc(C(C)(C)C)c(O)c(C(C)(C)C)c3)c2cc1C | 0.07 µM | Stability [3]: Stable; Stability [4]: Stable; half-life [5]: 15.2 h; Stability (Liver microsomes [6]): Stable; Stability (Liver microsomes [7]): Stable; half-life [2]: 5.5 h
25 | COC[C@@H]1CCCN1c1nc2cc(C)c(C)cc2n1CC(=O)c1cc(C(C)(C)C)c(O)c(C(C)(C)C)c1 | > 5 µM | –
26 | Cc1cc2nc(N3CCC(O)C3)n(CC(=O)c3cc(C(C)(C)C)c(O)c(C(C)(C)C)c3)c2cc1C (centres undefined) | > 5 µM | –
27 | Cc1cc2nc(N3CCC[C@H]3CN3CCCC3)n(CC(=O)c3cc(C(C)(C)C)c(O)c(C(C)(C)C)c3)c2cc1C | > 5 µM | –
28 | COCCCNc1nc2cc(C)c(C)cc2n1CC(=O)c1ccc(O)cc1 | > 5 µM | –
29 | Cc1cc2nc(N3CCCC(C)C3)n(CC(=O)c3cc(C(C)(C)C)c(O)c(C(C)(C)C)c3)c2cc1C (centres undefined) | > 5 µM | –
30 | COc1c(C(C)(C)C)cc(C(=O)Cn2c(NCCCO)nc3cc(C)c(C)cc32)cc1C(C)(C)C | 0.07 µM | IC50 (Cytochrome P450 3A4): 67 µM
31 | CCCCNc1nc2cc(C)c(C)cc2n1CC(=O)c1cc(C(C)(C)C)c(O)c(C(C)(C)C)c1 | 0.1 µM | –
